Assay results reported in paper PMC3447631 (Chemistry & biology, 2012).
In brackets after ≈: the same amount, converted by molar mass.

Legend:
[1] = test system: endogenous insulin promoter; assay: Endogenous insulin mRNA; type: cell-based, human; conditions: for effect of fatty acid on insulin gene expression (quantitative RT-PCR): T6PNE, 1μM tamoxifen, 48 hours; for effect on endogenous insulin expression / insulin promoter activity: T6PNE cells
In short: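 Q-PCR of endogenous insulin mRNA in T6PNE cells after 48 h exposure to test compound across a concentration series. For fatty acids, cells got 1μM tamoxifen plus fatty acid or DMSO vehicle for 48 hours before RNA harvest. Insulin mRNA was normalized to GAPDH or 18S rRNA; mean ± SE, n=3.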

HNF4α gene expression [2] = assay: HNF4α mRNA expression in T6PNE cells; type: cell-based, human
INS1 and INS2 genes = assay: Insulin gene mRNA in MIN6 cells after prolonged fatty acid exposure; type: cell-based, murine; conditions: 0.08mM Oleate or 0.02mM Palmitate, 110 days
HNF4α gene expression [3] = assay: HNF4α mRNA expression in MIN6 cells; type: cell-based, murine; conditions: for effect of fatty acid on HNF4α gene in MIN6: 0.08mM Oleate or 0.02mM Palmitate, 110 days
human insulin promoter = assay: Human insulin promoter-GFP transgene assay in T6PNE cells; type: cell-based; conditions: for effect of reported HNF4α ligands on insulin promoter activity: 48 hours, 0.5 μM or 1 μM tamoxifen
In short: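 T6PNE cells carry a lentiviral human insulin promoter–GFP transgene. Cells were treated for 48 hours; where stated, tamoxifen was 0.5 or 1 μM and fatty acids 0.12 mM. The green channel was imaged and percent GFP+ cells normalized to total cells per well.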

[4] = test system: modified estrogen receptor (E47MER); assay: Counterscreen: prevention of E47MER translocation; type: cell-based
tumor cell lines = assay: Toxicity to tumor cell lines versus cultured primary cells in vitro; type: cell-based
p57Kip2 expression = assay: Kip2 mRNA in T6PNE cells; type: cell-based, human
In short: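 Kip2 mRNA in T6PNE cells measured by Q-PCR, normalized to 18s rRNA. Treated and DMSO vehicle cells were compared by Student's t-test.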

PPARδ = PPARδ (Homo sapiens, UniProt Q03181); assay: PPRE-luciferase reporter assay with PPARδ co-transfection; type: cell-based
full-length HNF4α = full-length HNF4α (Rattus norvegicus, UniProt P22449); assay: Direct binding by quenching of HNF4α aromatic amino acid fluorescence; conditions: Hill equation analysis
Solubility = type: physicochemical
PPARα = PPARα (Homo sapiens, UniProt Q07869); assay: PPRE-luciferase reporter assay with PPARα co-transfection; type: cell-based
PPARγ = type: cell-based; conditions: PPRE-Luc, HeLa
In short: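 HeLa cells were co-transfected with a PPRE-Luc reporter, with or without a PPARγ expression vector, then treated with test compound. Read-out was luciferase activity; mean ± SE, n=3.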

[5] = Hepatic microsomal stability; type: in vitro ADME; conditions: after 1.25 h
[6] = test system: E47 and PDX-1 binding to the human insulin promoter; assay: ChIP of E47 and PDX-1 on the human insulin promoter in T6PNE cells; type: cell-based; conditions: 5μM, 48 hours
In short: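 T6PNE cells were given 1μM tamoxifen plus DMSO or 5μM test compound for 48 hours. ChIP used anti-E47 and anti-PDX-1 antibodies, followed by Q-PCR with primers for the E-box and A-box elements of the insulin promoter. Treated and vehicle binding were compared by Student's t-test.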

Plasma stability = type: in vitro ADME; conditions: after 3 h
Plasma protein binding = type: in vitro ADME; conditions: after 4 h
HNF4α DNA binding = target: T1, HNF4α DNA binding (Homo sapiens, UniProt P41235); assay: HNF4α DNA binding, HNF TransAM ELISA on HepG2 nuclear extracts; type: cell-based; conditions: HepG2 incubated overnight with compound
T1 sequence (P41235 1-474): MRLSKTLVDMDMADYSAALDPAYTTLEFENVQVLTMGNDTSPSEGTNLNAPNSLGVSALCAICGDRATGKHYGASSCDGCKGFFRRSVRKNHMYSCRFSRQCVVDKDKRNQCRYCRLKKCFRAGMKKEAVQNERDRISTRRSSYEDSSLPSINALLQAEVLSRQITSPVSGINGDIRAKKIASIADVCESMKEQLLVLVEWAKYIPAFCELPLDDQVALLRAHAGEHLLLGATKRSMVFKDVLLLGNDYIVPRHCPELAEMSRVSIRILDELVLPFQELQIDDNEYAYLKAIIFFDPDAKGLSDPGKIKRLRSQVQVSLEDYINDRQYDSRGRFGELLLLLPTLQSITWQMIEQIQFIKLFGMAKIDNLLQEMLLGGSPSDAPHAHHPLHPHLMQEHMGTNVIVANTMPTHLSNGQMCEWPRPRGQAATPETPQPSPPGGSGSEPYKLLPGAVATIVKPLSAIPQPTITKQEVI
In short: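 HepG2 cells were incubated overnight with test compound. Nuclear protein extracts (5μg) were added to wells bearing an oligonucleotide with an HNF4α binding site. Bound HNF4α was detected with an anti-HNF4α antibody (ELISA). Mean ± SD, n=3 biological replicates; Student's t-test.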

HNF4α gene expression [7] = assay: HNF4α mRNA expression in HepG2 cells; type: cell-based; conditions: 48 hours
In short: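 HNF4α mRNA in treated HepG2 cells measured by Q-PCR and normalized to 18S rRNA. Differences in expression assessed by Student's t-test.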

HNF4α = target: T2, HNF4α (Homo sapiens, UniProt P41235); assay: DARTS assay in HepG2 cells; type: binding; conditions: HepG2, 20μM, 24hr, subtilisin
T2 sequence (P41235 1-474): T1 sequence (P41235 1-474)
In short: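 DARTS: HepG2 cells were treated with DMSO or test compound at 20μM for 24hr. Read-out is the ligand-induced change in HNF4α sensitivity to proteolysis.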

Sequence of full-length HNF4α (P22449 whole entry): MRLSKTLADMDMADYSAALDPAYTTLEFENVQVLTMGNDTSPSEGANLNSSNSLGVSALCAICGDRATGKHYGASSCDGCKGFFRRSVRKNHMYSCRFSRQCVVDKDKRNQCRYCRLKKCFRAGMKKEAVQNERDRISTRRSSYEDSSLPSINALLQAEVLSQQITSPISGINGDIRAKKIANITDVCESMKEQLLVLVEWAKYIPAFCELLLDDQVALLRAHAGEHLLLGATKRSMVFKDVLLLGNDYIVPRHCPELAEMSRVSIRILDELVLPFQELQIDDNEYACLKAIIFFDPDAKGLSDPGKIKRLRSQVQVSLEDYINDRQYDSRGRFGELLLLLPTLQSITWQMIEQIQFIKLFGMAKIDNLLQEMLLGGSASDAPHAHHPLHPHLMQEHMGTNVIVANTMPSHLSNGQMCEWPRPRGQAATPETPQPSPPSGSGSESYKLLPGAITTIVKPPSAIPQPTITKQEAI
Sequence of PPARα (Q07869 whole entry, species assumed): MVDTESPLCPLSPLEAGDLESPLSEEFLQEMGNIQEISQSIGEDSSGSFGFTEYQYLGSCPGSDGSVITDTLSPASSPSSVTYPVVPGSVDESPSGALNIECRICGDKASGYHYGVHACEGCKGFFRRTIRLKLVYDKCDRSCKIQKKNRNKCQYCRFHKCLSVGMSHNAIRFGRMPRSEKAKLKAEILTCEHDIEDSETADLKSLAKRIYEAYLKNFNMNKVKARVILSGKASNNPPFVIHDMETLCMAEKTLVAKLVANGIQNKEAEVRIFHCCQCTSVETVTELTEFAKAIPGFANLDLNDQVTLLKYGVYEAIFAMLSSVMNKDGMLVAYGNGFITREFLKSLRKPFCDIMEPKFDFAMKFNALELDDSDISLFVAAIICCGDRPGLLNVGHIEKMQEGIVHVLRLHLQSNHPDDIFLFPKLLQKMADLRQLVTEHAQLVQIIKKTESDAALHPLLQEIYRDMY
Sequence of PPARδ (Q03181 whole entry, species assumed): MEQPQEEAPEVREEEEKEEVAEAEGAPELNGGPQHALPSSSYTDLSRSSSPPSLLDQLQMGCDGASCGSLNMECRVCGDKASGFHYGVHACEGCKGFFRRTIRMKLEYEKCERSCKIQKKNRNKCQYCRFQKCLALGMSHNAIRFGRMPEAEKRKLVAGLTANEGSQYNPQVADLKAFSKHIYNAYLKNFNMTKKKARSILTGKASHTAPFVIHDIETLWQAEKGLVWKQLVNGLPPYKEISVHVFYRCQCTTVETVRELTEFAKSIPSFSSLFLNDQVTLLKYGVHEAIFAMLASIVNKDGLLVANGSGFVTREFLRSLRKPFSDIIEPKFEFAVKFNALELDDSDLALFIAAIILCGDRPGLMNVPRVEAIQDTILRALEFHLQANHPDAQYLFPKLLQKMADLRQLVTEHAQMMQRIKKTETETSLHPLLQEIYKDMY

Compound: CCCCCCCCCCCCCCCC(=O)O [palmitate, reference compound]
- effect of fatty acid on insulin gene expression (quantitative RT-PCR) [1]: dose-dependent decrease
- effect of fatty acid on HNF4α mRNA levels in T6PNE (HNF4α gene expression [2]; 48 hour treatment, with tamoxifen): significantly inhibited
- effect on INS2 gene in MIN6 (INS1 and INS2 genes): inhibited
- effect of fatty acid on HNF4α gene in MIN6 (HNF4α gene expression [3]): inhibited

Compound: CCCC(=O)O [butyric]
- effect of fatty acid on insulin gene expression (quantitative RT-PCR) [1]: did not have an effect

Compound: 3-methyl-2-nitronaphthofuran [Compound 5]
- effect of reported HNF4α ligands on insulin promoter activity (human insulin promoter): none of these compounds had consistent and robust effects

Compound: CC(C)(CCCCCCCCCCC(C)(C)CC(=O)O)CC(=O)O [Medica-16, 3,3,14,14-tetramethylhexadecanedioic acid]
- effect of reported HNF4α ligands on insulin promoter activity (human insulin promoter): none of these compounds had consistent and robust effects

Compound: CCCCCCCC/C=C\CCCCCCCC(=O)O [oleate, reference compound]
- effect on INS2 gene in MIN6 (INS1 and INS2 genes): inhibited
- effect of fatty acid on HNF4α gene in MIN6 (HNF4α gene expression [3]): inhibited

Compound: CC(=O)O [acetic]
- effect of fatty acid on insulin gene expression (quantitative RT-PCR) [1]: did not have an effect

Compound: Cc1nc2ccccc2n1S(=O)(=O)c1cc([N+](=O)[O-])ccc1Cl [BIM5078, 1-(2′-chloro-5′-nitrobenzenesulfonyl)-2-methylbenzimidazole]
- estrogenic antagonism / tamoxifen-like activity (E47MER translocation) [4]: passed the counterscreen
- toxicity to tumor cell lines in vitro (tumor cell lines): toxic
- effect on Kip2 expression (p57Kip2 expression): potently decreased
- luciferase activity with PPARδ co-transfected (PPARδ): no change in luciferase activity
- IC50 ([1]; Homo sapiens, 48 h, read-out: IC50, inhibition of endogenous insulin expression): 930 nM
- effect on endogenous insulin expression / insulin promoter activity [1]: had activity
- Hill coefficient of binding (full-length HNF4α): 0.9 ± 0.3
- solubility at 18 h (Solubility): 0.17 µg/mL (≈ 0.483 µM)
- luciferase activity with PPARα co-transfected (PPARα): no change in luciferase activity
- effect on HNF4α expression in T6PNE (HNF4α gene expression [2]; 48 hours): potently repressed
- PPRE activation enhanced by co-transfection with PPARγ expression vector (PPARγ): ~4 fold
- activity as PPARγ agonist (PPARγ): had activity as PPARγ agonists
- PPRE activation (PPARγ; without PPARγ expression vector): 2 fold
- microsomal stability, remaining [5]: 32%
- association of E47 with the distal (E2) E-box of the insulin promoter [6]: significantly decreased
- association of PDX-1 at A-boxes (A1, A3, A5) of the insulin promoter [6]: significantly decreased
- plasma stability, remaining (Plasma stability): 8%
- binding to plasma proteins, bound (Plasma protein binding): 98%
- effect on HNF4α DNA binding (HNF4α DNA binding): active but less potent
- effect on HNF4α expression in HepG2 (HNF4α gene expression [7]): potently repressed
- effect on HNF4α protease sensitivity (DARTS) (HNF4α): induced altered HNF4α protease sensitivity
- effect on HNF4α expression in MIN6 (HNF4α gene expression [3]; 5 hours): potently repressed

Compound: O=[N+]([O-])c1ccc2nc(-c3ccco3)[nH]c2c1 [compound 5816458]
- estrogenic antagonism / tamoxifen-like activity (E47MER translocation) [4]: estrogenic antagonists

Compound: Cc1nc2ccccc2n1Cc1cc([N+](=O)[O-])ccc1O [BI6018]
- effect on HNF4α DNA binding (HNF4α DNA binding): inactive
- effect on HNF4α protease sensitivity (DARTS) (HNF4α): no effect
- activity in the insulin promoter assay (human insulin promoter): inactive

Compound: CCCCC/C=C\C/C=C\CCCCCCCC(=O)O [linoleic acid]
- effect of fatty acid on insulin gene expression (quantitative RT-PCR) [1]: inhibited

Compound: CCCCCS(=O)(=O)NC(=O)c1ccc2nc(C)n(Cc3ccc(Cl)cc3Cl)c2c1 [FK614, reference compound]
- effect on Kip2 expression (p57Kip2 expression): no effect
- effect on endogenous insulin expression / insulin promoter activity [1]: no effect
- Hill coefficient of binding (full-length HNF4α): 0.6 ± 0.1
- activity as PPARγ agonist (PPARγ): had activity as PPARγ agonists
- effect on HNF4α DNA binding (HNF4α DNA binding): inactive
- effect on HNF4α protease sensitivity (DARTS) (HNF4α): no effect
